Reference: ChEMBL document CHEMBL3739417, “Synthesis and biological evaluation of novel 4,5-disubstituted 2H-1,2,3-triazoles as cis-constrained analogues of combretastatin A-4” (2015)

Columns and labels:
Format in all cases: functional
ACHN = experiment: Growth inhibition of human ACHN cells after 48 hrs by sulforhodamine B assay
Summary of the method: (§1)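 NCI-60 panel screen by SRB assay (Rubinstein method). Percentage growth taken from optical density of SRB colour, read before and 48 hrs after exposure to compound or vehicle control. All analogues first screened at 10^-5 M. Analogues giving 60% growth inhibition at that level in at least eight lines then went to a five-concentration dose-response study.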

[1] = Growth inhibition of human HCT116 cells after 48 hrs by sulforhodamine B assay; details: HCT-116, 48 h; summary of the method: as §1
[2] = Growth inhibition of human HCC2998 cells after 48 hrs by sulforhodamine B assay; details: HCC 2998, 48 h; summary of the method: as §1
MCF7 = experiment: Growth inhibition of human MCF7 cells after 48 hrs by sulforhodamine B assay; details: MCF7, 48 h; summary of the method: as §1
CCRF-CEM = experiment: Growth inhibition of human CCRF-CEM cells after 48 hrs by sulforhodamine B assay; summary of the method: as §1
HT-29 = experiment: Growth inhibition of human HT-29 cells after 48 hrs by sulforhodamine B assay; details: HT-29, 48 h; summary of the method: as §1
[3] = Growth inhibition of human OVCAR3 cells after 48 hrs by sulforhodamine B assay; details: OVCAR-3, 48 h
Summary of the method: (§2)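 NCI-60 sulforhodamine B screen. Compounds were first tested at a single dose of 10⁻⁵ M; hits, defined as ≥60% growth inhibition in at least eight lines, went on to a five-concentration dose–response. SRB optical density was read before and 48 h after exposure to compound or vehicle. Percentage growth was calculated from OD.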

[4] = Growth inhibition of human UO31 cells after 48 hrs by sulforhodamine B assay; details: UO-31, 48 h; summary of the method: as §1
[5] = Growth inhibition of human RPMI8226 cells after 48 hrs by sulforhodamine B assay; details: RPMI-8226, 48 h; summary of the method: as §1
[6] = Growth inhibition of human HCT15 cells after 48 hrs by sulforhodamine B assay; details: HCT-15, 48 h; summary of the method: as §1
[7] = Growth inhibition of human SKOV3 cells after 48 hrs by sulforhodamine B assay; details: SK-OV-3, 48 h; summary of the method: as §1
SR = experiment: Growth inhibition of human SR cells after 48 hrs by sulforhodamine B assay; summary of the method: as §1
KM12 = experiment: Growth inhibition of human KM12 cells after 48 hrs by sulforhodamine B assay; details: KM12, 48 h; summary of the method: as §1
NCI-H460 = experiment: Growth inhibition of human NCI-H460 cells after 48 hrs by sulforhodamine B assay; details: NCI-H460, 48 h; summary of the method: as §1
[8] = Growth inhibition of human HL-60(TB) cells after 48 hrs by sulforhodamine B assay; details: HL-60, 48 h; summary of the method: as §1
U-251 = experiment: Growth inhibition of human U251 cells after 48 hrs by sulforhodamine B assay; details: U-251, 48 h; summary of the method: as §1
[9] = Growth inhibition of human PC3 cells after 48 hrs by sulforhodamine B assay; details: PC-3, 48 h; summary of the method: as §1
MDA-MB-435 = experiment: Growth inhibition of human MDA-MB-435 cells after 48 hrs by sulforhodamine B assay; details: MDA-MB-435, 48 h; summary of the method: as §2
[10] = Growth inhibition of human COLO205 cells after 48 hrs by sulforhodamine B assay; details: COLO 205, 48 h; summary of the method: as §1
MDA-MB-231 = experiment: Growth inhibition of human MDA-MB-231 cells after 48 hrs by sulforhodamine B assay; details: MDA-MB-231, 48 h; summary of the method: as §1
[11] = Growth inhibition of human HOP92 cells after 48 hrs by sulforhodamine B assay; details: HOP-92, 48 h; summary of the method: as §1
[12] = Growth inhibition of human SF295 cells after 48 hrs by sulforhodamine B assay; details: SF-295, 48 h; summary of the method: as §1
[13] = Growth inhibition of human DU145 cells after 48 hrs by sulforhodamine B assay; details: DU-145, 48 h; summary of the method: as §1
A498 = experiment: Growth inhibition of human A498 cells after 48 hrs by sulforhodamine B assay; details: A498, 48 h; summary of the method: as §2
[14] = Growth inhibition of human SW620 cells after 48 hrs by sulforhodamine B assay; details: SW-620, 48 h; summary of the method: as §1
[15] = Growth inhibition of human SF268 cells after 48 hrs by sulforhodamine B assay; details: SF-268, 48 h; summary of the method: as §1
[16] = Growth inhibition of human SNB75 cells after 48 hrs by sulforhodamine B assay; details: SNB-75, 48 h; summary of the method: as §1
K562 = experiment: Growth inhibition of human K562 cells after 48 hrs by sulforhodamine B assay; details: K562, 48 h; summary of the method: as §1
[17] = Growth inhibition of human NCI-ADR-RES cells after 48 hrs by sulforhodamine B assay; summary of the method: as §1
A549 = experiment: Growth inhibition of human A549/ATCC cells after 48 hrs by sulforhodamine B assay; details: A549, 48 h; summary of the method: as §1
MDA-MB-468 = experiment: Growth inhibition of human MDA-MB-468 cells after 48 hrs by sulforhodamine B assay; details: MDA-MB-468, 48 h; summary of the method: as §1
[18] = Growth inhibition of human HOP62 cells after 48 hrs by sulforhodamine B assay; details: HOP-62, 48 h; summary of the method: as §1
CAKI-1 = experiment: Growth inhibition of human CAKI-1 cells after 48 hrs by sulforhodamine B assay; details: CAKI-1, 48 h; summary of the method: as §1
[19] = Growth inhibition of human IGROV1 cells after 48 hrs by sulforhodamine B assay; details: IGROV-1, 48 h; summary of the method: as §1
NCI-H23 = experiment: Growth inhibition of human NCI-H23 cells after 48 hrs by sulforhodamine B assay; details: NCI-H23, 48 h; summary of the method: as §1
[20] = Growth inhibition of human LOXIMVI cells after 48 hrs by sulforhodamine B assay; details: LOX IMVI; summary of the method: as §1
SK-MEL-2 = experiment: Growth inhibition of human SK-MEL-2 cells after 48 hrs by sulforhodamine B assay; details: SK-MEL-2, 48 h; summary of the method: as §1
[21] = read-out: LD50 (the source's name)

`Clc1ccc(-c2n[nH]nc2-c2ccccn2)c(Cl)c1` gave a GI50 (ACHN) of 1.75 µM, a CC50 (ACHN; [21]) greater than 100 µM and a GI50 [1] of 2.89 µM. The CC50 [1, 21] was greater than 100 µM, the GI50 [2] was 9.16 µM and the CC50 [2, 21] was greater than 100 µM. The GI50 (MCF7) was 2.58 µM, the CC50 (MCF7; [21]) was greater than 100 µM and the GI50 (CCRF-CEM) was 3.38 µM. For the same compound, the LC50 (concentration killing 50% of cells) (CCRF-CEM; read-out: LD50) was greater than 100 µM, the GI50 (HT-29) was 4.56 µM and the LC50 (concentration killing 50% of cells) (HT-29; read-out: LD50) was greater than 100 µM. It also gave a GI50 [3] of 3.38 µM, an LC50 (concentration giving 50% net cell kill) ([3]; read-out: LD50) greater than 100 µM and a GI50 [4] of 6.84 µM. For the same compound, the LC50 (concentration killing 50% of cells) ([4]; read-out: LD50) was greater than 100 µM, the GI50 [5] was 10.7 µM and the CC50 [5, 21] was greater than 100 µM. The GI50 [6] was 2.93 µM, the CC50 [6, 21] was greater than 100 µM and the GI50 [7] was 2.72 µM. For the same compound, the LC50 (concentration killing 50% of cells) ([7]; read-out: LD50) was greater than 100 µM, the GI50 (SR) was 5.43 µM and the LC50 (concentration giving 50% net cell kill) (SR; read-out: LD50) was greater than 100 µM. The GI50 (KM12) was 6.87 µM, the LC50 (concentration killing 50% of cells) (KM12; read-out: LD50) was greater than 100 µM and the GI50 (NCI-H460) was 3.67 µM. For the same compound, the CC50 (NCI-H460; [21]) was greater than 100 µM, the GI50 [8] was 5.75 µM and the CC50 [8, 21] was greater than 100 µM. For the same compound, the GI50 (U-251) was 5.35 µM, the CC50 (U-251; [21]) was greater than 100 µM and the GI50 [9] was 4.5 µM. The CC50 [9, 21] was greater than 100 µM, the GI50 (MDA-MB-435) was 2.2 µM and the LC50 (concentration killing 50% of cells) (MDA-MB-435; read-out: LD50) was greater than 100 µM. The GI50 [10] was 2.89 µM, the CC50 [10, 21] was greater than 100 µM and the GI50 (MDA-MB-231) was 5.89 µM. The CC50 (MDA-MB-231; [21]) was greater than 100 µM, the GI50 [11] was 3.28 µM and the CC50 [11, 21] was greater than 100 µM. The GI50 [12] was 3.01 µM, the CC50 [12, 21] was greater than 100 µM and the GI50 [13] was 1.41 µM. For the same compound, the CC50 [13, 21] was greater than 100 µM, the GI50 (A498) was 3.18 µM and the LC50 (50% net cell kill) (A498; read-out: LD50) was greater than 100 µM. For the same compound, the GI50 [14] was 4.4 µM, the LD50 (concentration killing 50% of cells) [14] was greater than 100 µM and the GI50 [15] was 7.36 µM. The CC50 [15, 21] was greater than 100 µM, the GI50 [16] was 1.58 µM and the CC50 [16, 21] was greater than 100 µM. For the same compound, the GI50 (K562) was 5.5 µM, the CC50 (K562; [21]) was greater than 100 µM and the GI50 [17] was 3.92 µM. The CC50 [17, 21] was greater than 100 µM, the GI50 (A549) was 4.85 µM and the CC50 (A549; [21]) was greater than 100 µM. The GI50 (MDA-MB-468) was 3.2 µM, the CC50 (MDA-MB-468; [21]) was greater than 100 µM and the GI50 [18] was 5.32 µM. The LC50 (concentration killing 50% of cells) ([18]; read-out: LD50) was greater than 100 µM, the GI50 (CAKI-1) was 8.42 µM and the CC50 (CAKI-1; [21]) was greater than 100 µM. For the same compound, the GI50 [19] was 5.94 µM, the CC50 [19, 21] was greater than 100 µM and the GI50 (NCI-H23) was 9.13 µM. It also gave an LC50 (concentration giving 50% cell kill) (NCI-H23; read-out: LD50) greater than 100 µM, a GI50 [20] of 4.83 µM and a CC50 [20, 21] greater than 100 µM. It also gave a GI50 (SK-MEL-2) of 6.52 µM and a CC50 (SK-MEL-2; [21]) greater than 100 µM.
